Source: PubChem BioAssay
Most compounds without a hit are left out; they make up all but 4.5% or so of the library.
OX1R antag-1: blocks the human orexin 1 receptor. O43613. OX1R-expressing cells, FRET antagonist read-out. inhibition, % at 6.6 µM. actives 1.8% (n = 330,000); in the data active means inhibition mostly above about 38%, no sharp cut-off; inactive means mostly below about 40%;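 further: 0% = agonist challenge alone and 100% = reference antagonist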
GPR7 antagonist: antagonists of human GPR7 (neuropeptides B/W receptor 1); P48145; GPR7-expressing cells, fluorescence antagonist assay; inhibition, % at 4.4 µM; actives 1.1% (n = 290,000); in the data active means inhibition above about 16%, passing the limit was not always enough;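 further: cells stimulated with the agonist NPW; 0% = agonist with vehicle and 100% = vehicle without agonist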
Target sequence (P48145 whole entry, looked up): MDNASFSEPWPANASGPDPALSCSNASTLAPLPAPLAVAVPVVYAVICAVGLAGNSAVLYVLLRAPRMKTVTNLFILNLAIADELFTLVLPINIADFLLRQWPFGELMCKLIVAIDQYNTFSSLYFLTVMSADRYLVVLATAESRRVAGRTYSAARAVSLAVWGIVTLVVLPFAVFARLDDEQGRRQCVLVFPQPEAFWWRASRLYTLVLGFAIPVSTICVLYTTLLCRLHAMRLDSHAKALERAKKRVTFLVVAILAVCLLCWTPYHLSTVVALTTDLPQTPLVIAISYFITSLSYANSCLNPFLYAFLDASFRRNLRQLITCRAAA
CHO parental Ca: signal in parental CHO cells, OX1R antagonist counter-screen; parental CHO-K1, ATP-induced calcium, Fluo-8 fluorescence; inhibition, % at 5.6 µM; actives 0.63% (n = 330,000); AID 463079;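 active means inhibition above that plate's mean sample inhibition plus 3 SD, cut at about 26% in these data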;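 further: 0% = ATP-challenged DMSO wells and 100% = DMSO wells without ATP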
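Assay system: parental CHO cells; Read-out basis: percent inhibition of ATP-evoked calcium rise, normalized to controls; Benchmarks: ATP and no-ATP DMSO wells; Compound dosing: single nominal dose of 5.6 µM per compound; Signal: Fluo-8 calcium dye fluorescence; Also added: ATP as calcium-mobilizing challenge; Repeats: singlicate.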
OX1R antag-2: blocks the human orexin 1 receptor. O43613. CHO/OX1R cells, Fluo-8 calcium fluorescence, orexin A. inhibition, % at 5 µM. actives 0.43% (n = 330,000). AID 434989;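 active means inhibition above its plate's threshold, mean inhibition of all tested compounds on the plate plus 3 SD, cut at about 37% in these data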;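 further: 0% = orexin A challenge wells and 100% = SB-334867-A antagonist wells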
TAAR1 ag: human TAAR1 agonism. actives 0.99% (n = 360,000). Q96RJ0. activation, % at 3 µM. CHO RD-HGA16 TAAR1, Fluo-8 calcium fluorescence; vehicle wells 0%, saturating PEA agonist 100%;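 active means activation above the mean activation of all test compounds in the run plus 3 SD, cut at about 38% in these data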
Target sequence (Q96RJ0 whole entry, looked up): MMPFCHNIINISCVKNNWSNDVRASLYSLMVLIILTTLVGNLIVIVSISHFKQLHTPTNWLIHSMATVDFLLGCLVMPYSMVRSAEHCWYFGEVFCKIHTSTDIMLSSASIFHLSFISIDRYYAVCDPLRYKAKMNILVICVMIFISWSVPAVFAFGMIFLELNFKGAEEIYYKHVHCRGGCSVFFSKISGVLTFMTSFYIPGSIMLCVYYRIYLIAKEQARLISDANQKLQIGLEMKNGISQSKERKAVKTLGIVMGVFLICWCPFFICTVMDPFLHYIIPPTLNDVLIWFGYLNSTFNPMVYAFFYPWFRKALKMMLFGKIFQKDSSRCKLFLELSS
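Test system: RD-HGA16 (CHO) cells co-expressing Gα16 and hTAAR1; dosing: one-point dosing at 3 µM (nominal); timing: 17-24 h seeding, 75 min 37 °C dye, 30 min RT; signal: kinetic Fluo-8 calcium fluorescence; read-out basis: % activation relative to PEA EC100 response; controls: DMSO and PEA EC100; replicates: n 1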
TAAR1 antagonist: human TAAR1 antagonism; Q96RJ0; CHO RD-HGA16 TAAR1, Fluo-8 calcium fluorescence, antagonist; inhibition, % at 3 µM; actives 1.5% (n = 360,000);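 active means inhibition above a per-plate cutoff, the mean inhibition of test compounds on that plate plus 3 SD, cut at about 49% in these data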;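 further: 0% = DMSO plus EC80 beta-PEA response and 100% = DMSO alone without agonist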
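System: RD-HGA16 CHO cells with stable hTAAR1 and Gα16 | Probe or stimulus: EC80 β-phenethylamine stimulus | Dosing: 3 µM, single point | Times: Dye loading 75 min at 37 °C, then 30 min room temperature | Measured by: Fluo-8 calcium-sensitive fluorescence | Read-out basis: % inhibition of agonist calcium response | Replicates: n of 1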
TAAR1 ag conf: human TAAR1 agonism, confirmed; AID 651783; actives 82% (n = 2,400); activation, % at 3 µM; CHO RD-HGA16 TAAR1, Fluo-8 calcium fluorescence; scaled: DMSO 0%, maximal phenethylamine 100%; shares compounds with TAAR1 ag;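 active means activation above a cutoff set at the run's mean compound activation plus 3 SD, cut at about 39% in these data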
Ga16 ag counter: nonselective agonist in parental cells, TAAR1 agonist counter-screen | shares compounds with TAAR1 ag | CHO-Ga16 parental, Fluo-8 calcium fluorescence; normalized to maximal ATP response, DMSO zero | activation, % at 3 µM | actives 50% (n = 2,400) | AID 651787;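 active means activation above the run cutoff, the mean activation over all tested wells plus 3 SD, cut at about 12% in these data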;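 further: 0% = DMSO wells and 100% = maximal ATP response on the peak over basal ratio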
TAAR1 desensitize: TAAR1 response desensitization, agonist counter-screen | CHO RD-HGA16 hTAAR1, Fluo-8 calcium, beta-PEA response inhibition | actives 46% (n = 2,400) | shares compounds with TAAR1 ag | inhibition, % at 3 µM;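 active means inhibition above the run cutoff, the mean inhibition of all test compounds plus 3 SD, cut at about 49% in these data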;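 further: beta-PEA stimulus applied at its EC80; loss of beta-PEA calcium signal after compound pretreatment read as receptor desensitization; 0% = DMSO with beta-PEA at EC80 and 100% = DMSO alone without agonist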
Ga16 antag count: nonselective Ga16 antagonist in TAAR1 agonist counter-screen. inhibition, % at 3 µM. CHO-Ga16 ATP-induced calcium, Fluo-8 fluorescence. AID 651952. shares compounds with TAAR1 ag. actives 39% (n = 2,400);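 active means inhibition above the plate's mean compound inhibition plus 3 SD, computed per plate, cut at about 22% in these data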;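 further: 0% = EC80 ATP with DMSO and 100% = DMSO wells without ATP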
Starred values were filed as active, the others as inactive; . = no result given.

SMILES | OX1R antag-1 | GPR7 antagonist | CHO parental Ca | OX1R antag-2 | TAAR1 ag | TAAR1 antagonist | TAAR1 ag conf | Ga16 ag counter | TAAR1 desensitize | Ga16 antag count
O=C(COC(=O)COc1ccccc1F)NCCc1ccc(F)cc1 | 8 | . | -6 | -11 | 3 | -16 | . | . | . | .
CNc1ccccc1C(C)(C)c1cc(-c2cccc([N+](=O)[O-])c2)no1 | 18 | 12 | -6 | -22 | 4 | -3 | . | . | . | .
COC(=O)c1cc2c(c3c4cc(F)ccc4n(S(=O)(=O)c4ccc(C)cc4)c13)C(=O)N(Cc1ccccc1OC)C2 | . | . | . | . | 3 | -6 | . | . | . | .
CCCCNC(=O)C1c2ccccc2OCC(=O)N1CCCN1CCOCC1 (stereo not drawn) | . | . | . | . | 1 | 1 | . | . | . | .
O=C(Nc1ccccc1)c1nc[nH]c1C(=O)NCc1ccccc1 | 10 | . | 3 | -15 | 4 | -24 | . | . | . | .
CCCOC(=O)Cn1c(=O)c2cc3c(=O)n(CC(=O)OCCC)c(=O)c3cc2c1=O | . | -3 | . | . | 53* | 12 | 6 | 3 | -5 | 6
COc1ccccc1CCNC(=O)CC1C(=O)NCCN1CCCc1ccccc1 (stereo not drawn) | 25 | 3 | -24 | -33 | 74* | 17 | 71* | 2 | 43 | 11
COCc1cc(C)nc(N2CCNCC2)c1C#N | 6 | -2 | -12 | -16 | 53* | 8 | 57* | 0 | 22 | 3
O=C(NCc1ccco1)c1sc(=S)n2c1[nH]c(=O)c1ccccc12 | 50* | 7 | -6 | 8 | 75* | 36 | 38* | 23* | 15 | 17
O=C(N[C@@H](Cc1cccnc1)C(=O)N1CCC[C@H]1C(=O)NCCc1ccccc1Cl)C1CC1 | . | . | . | . | 46* | 26 | 70* | 0 | 58* | 6
Cn1nc(C(C)(C)C)cc1C(=O)N1CCCCC1c1cc(C(=O)Nc2ccc3c(c2)OCO3)no1 (stereo not drawn) | . | . | . | . | 6 | -4 | . | . | . | .
CCCCCCn1c(SCC(=O)NC2CCS(=O)(=O)C2)nc2ccccc2c1=O (stereo not drawn) | . | . | . | . | -1 | -4 | . | . | . | .
CCCCN=C(C)C1=C(O)CSC1=O | -4 | -15 | -17 | 0 | 1 | -3 | . | . | . | .
COc1ccccc1C(=O)N1CCN(C(=O)[C@@H](Cc2ccccc2)NC(=O)[C@H]2O[C@@H](n3ccc(=O)[nH]c3=O)[C@H](O)[C@@H]2O)CC1 | . | . | . | . | 3 | -31 | . | . | . | .
COC(=O)C(Cc1ccc(O)cc1)N1Cc2ccccc2C1=O (stereo not drawn) | 5 | -2 | -2 | -8 | 0 | 18 | . | . | . | .
Cc1ccccc1C(=O)N[C@H](C(=O)N1CCC[C@H]1C(=O)NCCc1ccccc1Cl)c1ccccc1 | . | . | . | . | 53* | 41 | 75* | 3 | 79* | 11
OC(COc1ccc(CNCCc2ccccc2F)cc1)CN1CCCCC1 (stereo not drawn) | 11 | -15 | -21 | 1 | . | . | . | 2 | . | 4
Cc1[nH]c2ccccc2c1CN1CCc2ccccc2C1 | 6 | -6 | -6 | 3 | . | . | . | 4 | . | 6
CCOc1cc2c(C#N)c(N3CCNCC3)nc(N)c2c(N)n1 | 20 | -6 | -14 | -24 | 61* | 54* | 83* | 3 | 81* | 12
CCc1ccc(N=C2NC(=O)/C(=C/c3cc(OC)c(O)c(OC)c3)S2)cc1 | . | -15 | . | . | 3 | 17 | . | . | . | .
CN(C)c1ccc(C(=O)OCC(=O)Nc2ccc(N3CCOCC3)cc2)cc1 | 6 | -13 | -4 | 3 | 51* | -6 | 2 | 10 | 8 | 1
CCN(CC(=O)NCc1cccs1)C(=O)c1ccc(S(=O)(=O)N(C)c2ccccc2)cc1 | 4 | . | -9 | -10 | 4 | 16 | . | . | . | .
O=C(O)c1ccc(/C=N/Nc2ccc(F)cc2F)cc1 | -11 | -15 | 9 | -1 | 88* | 21 | 44* | 21* | 12 | 12
C=CCn1c(SCC(=O)N(CC)c2c(N)n(Cc3ccccc3)c(=O)[nH]c2=O)nnc1-c1ccccc1OC | . | . | . | . | 877* | -1 | 5 | 2 | -5 | 1
O=C(NCc1ccccc1)[C@@H]1CCCN1C(=O)[C@H]1CCCN1C(=O)c1ccccc1Cl | . | . | . | . | 3 | -13 | . | . | . | .
Cc1sc(NC(=O)CSc2nnc(COc3ccccc3)n2C)c(C#N)c1C | 7 | -11 | 28 | 1 | 53* | 47 | 11 | 4 | 19 | 8
COc1ccc(CC(N)c2csc(NC(=O)c3cc(C(C)(C)C)oc3C)n2)cc1 (stereo not drawn) | . | . | . | . | 48* | 28 | 30 | 30* | 40 | 51*
Cc1[nH]n(-c2ccccc2)c(=O)c1C=NCCc1ccccc1 | 23 | -5 | -8 | 1 | 59* | 45 | 91* | 0 | 41 | 2
OC(c1cccc(F)c1)c1ncc(-c2ccc(C(F)(F)F)cc2)[nH]1 (stereo not drawn) | . | . | . | . | 5 | 20 | . | . | . | .
Nn1c(SCC(=O)NC2CCCCCC2)nnc1-c1ccco1 | . | . | . | . | 5 | -20 | . | . | . | .
